Results from ChEMBL document CHEMBL2046352, “Discovery of novel 5-(ethyl or hydroxymethyl) analogs of 2'-'up' fluoro (or hydroxyl) pyrimidine nucleosides as a new class of Mycobacterium tuberculosis, Mycobacterium bovis and Mycobacterium avium inhibitors” (Bioorg Med Chem, 2012).

What was measured:
[1] = tested on: Mycobacterium tuberculosis; assay: Antimycobacterial activity against Mycobacterium bovis BCG assessed as inhibition of microbial growth at 1 ug/ml incubated for 6 days by MABA method; type: functional; settings: variant bovis BCG, 144 h, read-out: GI
In short: (§1)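 Microplate alamar blue assay in 7H9GC medium. Compounds dissolved in DMSO at 10 mg/mL (stock), diluted to 100, 50, 25, 10, 5, 1 and 0.5 ug/mL, each in triplicate. Frozen inoculum added at final 2.5 x 10^5 CFU/mL. Bacteria-alone and medium-alone control wells. Read by colour change and fluorescence. % inhibition = (test − M bkg)/(B − M bkg) x 100, mean of two experiments. MIC50 = lowest concentration giving ≥50% inhibition.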

[2] = tested on: Mycobacterium tuberculosis; assay: Antimycobacterial activity against Mycobacterium bovis BCG assessed as inhibition of microbial growth at 100 ug/ml incubated for 6 days by MABA method; type: functional; settings: variant bovis BCG, 144 h, read-out: GI; in short: as §1
[3] = tested on: Mycobacterium tuberculosis; assay: Antimycobacterial activity against Mycobacterium bovis BCG assessed as inhibition of microbial growth at 50 ug/ml incubated for 6 days by MABA method; type: functional; settings: variant bovis BCG, 144 h, read-out: GI; in short: as §1
[4] = tested on: Mycobacterium tuberculosis; assay: Antimycobacterial activity against Mycobacterium bovis BCG assessed as inhibition of microbial growth at 0.5 to 100 ug/ml incubated for 6 days by MABA method; type: functional, variant bovis BCG; in short: as §1
[5] = tested on: Mycobacterium tuberculosis; assay: Antimycobacterial activity against Mycobacterium bovis BCG assessed as inhibition of microbial growth at 10 ug/ml incubated for 6 days by MABA method; type: functional; settings: variant bovis BCG, 144 h, read-out: GI; in short: as §1
[6] = tested on: Mycobacterium tuberculosis; assay: Antimycobacterial activity against Mycobacterium bovis BCG assessed as inhibition of microbial growth at 5 ug/ml incubated for 6 days by MABA method; type: functional; settings: variant bovis BCG, 144 h, read-out: GI; in short: as §1
[7] = tested on: Mycobacterium tuberculosis; assay: Antimycobacterial activity against Mycobacterium bovis BCG assessed as inhibition of microbial growth incubated for 6 days by MABA method; type: functional; settings: variant bovis BCG, 144 h; in short: as §1
[8] = tested on: Mycobacterium tuberculosis; assay: Antimycobacterial activity against Mycobacterium bovis BCG assessed as inhibition of microbial growth at 0.5 ug/ml incubated for 6 days by MABA method; type: functional; settings: variant bovis BCG, 144 h, read-out: GI; in short: as §1

Row | Structure (SMILES) | inhibition of growth at 100 µg/mL [2] [%] | inhibition of growth at 50 µg/mL [3] [%] | further results
1 | Cc1cn([C@@H]2O[C@H](CO)[C@@H](Br)[C@@H]2O)c(=O)[nH]c1=O | – | – | inhibition of growth at 1 µg/mL [1]: 40%
2 | CCc1cn([C@@H]2O[C@H](COC(C)=O)[C@@H](OC(C)=O)[C@@H]2F)c(=O)[nH]c1=O | 75 | 55 | –
3 | CCc1cn([C@@H]2O[C@H](CO)[C@@H](O)[C@@H]2F)c(=O)[nH]c1=S | 65 | 55 | –
4 | CCc1cn([C@@H]2O[C@H](CO)[C@@H](O)[C@@H]2F)c(=O)nc1N | 50 | – | –
5 | CCc1cn2c(nc1=O)O[C@@H]1[C@H](F)[C@H]2O[C@@H]1CO | 25 | 25 | –
6 | CCc1cn([C@@H]2O[C@H](CO)[C@@H](N=[N+]=[N-])[C@@H]2F)c(=O)[nH]c1=O | – | – | growth inhibition (GI) [4]: 0%
7 | CCc1cn([C@@H]2O[C@H](CO)[C@@H](Br)[C@@H]2F)c(=O)[nH]c1=O | 80 | 70 | inhibition of growth at 10 µg/mL [5]: 60%; inhibition of growth at 5 µg/mL [6]: 50%; MIC50 [7]: 5 µg/mL
8 | CCc1cn([C@@H]2O[C@H](CO)C[C@@H]2F)c(=O)[nH]c1=O | 25 | – | –
9 | O=c1[nH]c(=O)n([C@@H]2O[C@H](CO)[C@@H](O)[C@@H]2O)cc1CO | – | – | growth inhibition (GI) [4]: 0%
10 | O=c1[nH]c(=S)c(CO)cn1[C@@H]1O[C@H](CO)[C@@H](O)[C@@H]1O | 100 | 100 | inhibition of growth at 10 µg/mL [5]: 90%; inhibition of growth at 5 µg/mL [6]: 75%; inhibition of growth at 0.5 µg/mL [8]: 50%; MIC50 [7]: 0.5 µg/mL
11 | COCc1cn([C@@H]2O[C@H](CO)[C@@H](O)[C@@H]2O)c(=O)nc1N | 80 | 60 | inhibition of growth at 10 µg/mL [5]: 50%
12 | CCc1cn([C@H]2O[C@@H](CO)[C@H](O)[C@H]2F)c(=O)[nH]c1=O (single isomer, unassigned) | – | – | growth inhibition (GI) [4]: 0%
13 | CO[C@H]1/C=C/O[C@@]2(C)Oc3c(C)c(O)c4c(O)c(c(/C=N/N5CCN(C)CC5)c(O)c4c3C2=O)NC(=O)/C(C)=C\C=C\[C@H](C)[C@H](O)[C@@H](C)[C@@H](O)[C@@H](C)[C@H](OC(C)=O)[C@@H]1C [RIFAMPIN] | – | – | inhibition of growth at 0.5 µg/mL [8]: 100%
